Test results from ChEMBL document CHEMBL1152541, “Staurosporine tethered peptide ligands that target cAMP-dependent protein kinase (PKA): optimization and selectivity profiling” (Bioorg Med Chem, 2009).
*1 amine or outer side, *2 acyl side, *3 side chain or, on linkers, in order; H or OH if unused. Where a SMILES comes first, the peptide text is derived from it. Bridges are numbered along the chain shown (N, C = ends). [ ]: non-standard residue; d: D form. The star is where a group is joined. Staurosporine = CO[C@@H]1[C@H](N(C)*)C[C@H]2O[C@]1(C)n1c3ccccc3c3c4c(c5c6ccccc6n2c5c31)C(=O)NC4; Suc = O=C(CCC(=O)[*:2])[*:1]; Dap = NC[C@H](N)C(=O)O; βAla = NCCC(=O)O

What was measured:
[1] = target: Ribosomal protein S6 kinase alpha-3 (Homo sapiens) (UniProt P51812); assay: Binding affinity to human RPS6KA3 kinase domain 1 at 500 nM by cell-based competition binding assay relative to control in presence of DTT
[2] = target: T1, Tyrosine-protein kinase JAK3 (Homo sapiens) (UniProt P52333); assay: Binding affinity to human JAK3 kinase domain 2 at 500 nM by cell-based competition binding assay relative to control in presence of DTT
T1 sequence (whole entry): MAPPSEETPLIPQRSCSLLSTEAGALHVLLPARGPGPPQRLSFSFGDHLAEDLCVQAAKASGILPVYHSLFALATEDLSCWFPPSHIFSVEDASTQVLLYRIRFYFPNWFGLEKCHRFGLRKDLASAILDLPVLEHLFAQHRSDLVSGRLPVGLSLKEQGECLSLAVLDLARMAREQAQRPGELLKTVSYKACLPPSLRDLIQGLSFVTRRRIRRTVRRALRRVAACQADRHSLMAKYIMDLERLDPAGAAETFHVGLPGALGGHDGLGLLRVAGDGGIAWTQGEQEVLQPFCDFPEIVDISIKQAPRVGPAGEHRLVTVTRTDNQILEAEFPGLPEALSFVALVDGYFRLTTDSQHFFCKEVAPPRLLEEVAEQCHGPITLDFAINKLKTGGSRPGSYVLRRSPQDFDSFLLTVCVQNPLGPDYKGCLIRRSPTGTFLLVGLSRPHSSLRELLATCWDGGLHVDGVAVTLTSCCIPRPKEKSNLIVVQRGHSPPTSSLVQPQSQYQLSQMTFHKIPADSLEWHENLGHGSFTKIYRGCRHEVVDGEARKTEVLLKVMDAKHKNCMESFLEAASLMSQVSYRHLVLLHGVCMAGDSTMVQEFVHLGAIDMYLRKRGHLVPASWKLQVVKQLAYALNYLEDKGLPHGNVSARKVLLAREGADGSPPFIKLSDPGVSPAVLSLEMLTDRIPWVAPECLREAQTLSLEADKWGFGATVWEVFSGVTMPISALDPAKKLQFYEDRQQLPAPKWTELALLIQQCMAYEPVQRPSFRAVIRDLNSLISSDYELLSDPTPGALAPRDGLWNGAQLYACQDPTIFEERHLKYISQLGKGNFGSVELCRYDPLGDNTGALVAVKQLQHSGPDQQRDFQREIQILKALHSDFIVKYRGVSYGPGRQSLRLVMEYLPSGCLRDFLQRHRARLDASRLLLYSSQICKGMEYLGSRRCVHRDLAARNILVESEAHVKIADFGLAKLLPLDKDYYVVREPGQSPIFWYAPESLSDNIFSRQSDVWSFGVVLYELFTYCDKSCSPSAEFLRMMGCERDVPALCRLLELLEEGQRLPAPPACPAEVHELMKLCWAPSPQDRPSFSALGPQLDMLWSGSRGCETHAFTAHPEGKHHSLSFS
Outline: (§1)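 Competition binding screen (Ambit) across a panel of 90 kinases, scoring test ligand displacement of each kinase's binding relative to control. The screen ran under reducing conditions with 7.5 mM DTT.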

[3] = target: T2, Serine/threonine-protein kinase DCLK1 (Homo sapiens) (UniProt O15075); assay: Binding affinity to human DCAMKL1 at 200 nM by cell-based competition binding assay relative to control in presence of DTT
T2 sequence (whole entry): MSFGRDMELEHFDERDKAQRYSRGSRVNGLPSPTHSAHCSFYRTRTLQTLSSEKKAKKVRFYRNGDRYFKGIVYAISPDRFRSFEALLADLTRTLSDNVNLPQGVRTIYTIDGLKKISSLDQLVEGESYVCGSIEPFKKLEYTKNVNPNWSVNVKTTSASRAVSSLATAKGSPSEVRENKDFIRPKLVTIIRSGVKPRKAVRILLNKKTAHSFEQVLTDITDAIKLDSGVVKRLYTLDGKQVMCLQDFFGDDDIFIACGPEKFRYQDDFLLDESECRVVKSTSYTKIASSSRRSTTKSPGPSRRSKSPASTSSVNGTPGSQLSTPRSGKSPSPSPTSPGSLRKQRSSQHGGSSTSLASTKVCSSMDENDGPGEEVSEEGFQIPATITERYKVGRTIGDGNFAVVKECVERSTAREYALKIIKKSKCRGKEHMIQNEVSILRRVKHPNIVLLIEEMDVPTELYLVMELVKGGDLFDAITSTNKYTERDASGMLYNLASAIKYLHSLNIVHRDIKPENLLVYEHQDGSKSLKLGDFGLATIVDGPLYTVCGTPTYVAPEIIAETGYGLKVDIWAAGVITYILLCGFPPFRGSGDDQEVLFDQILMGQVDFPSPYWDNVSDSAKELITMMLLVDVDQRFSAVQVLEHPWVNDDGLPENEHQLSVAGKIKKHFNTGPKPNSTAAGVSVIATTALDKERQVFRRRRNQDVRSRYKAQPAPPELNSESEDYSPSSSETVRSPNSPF
Outline: (§2)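 Commercial (Ambit) competitive kinase-binding panel of 90 kinases measured the binding profile. Run under reducing conditions of 7.5 mM DTT. Binding is expressed relative to control.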

[4] = target: Receptor tyrosine-protein kinase erbB-2 (Homo sapiens) (UniProt P04626); assay: Binding affinity to human ERBB2 at 200 nM by cell-based competition binding assay relative to control in presence of DTT; outline: as §2
[5] = target: MAP/microtubule affinity-regulating kinase 3 (Homo sapiens) (UniProt P27448); assay: Binding affinity to human MARK3 at 200 nM by cell-based competition binding assay relative to control in presence of DTT; outline: as §1
[6] = target: Serine/threonine-protein kinase PLK3 (Homo sapiens) (UniProt Q9H4B4); assay: Binding affinity to human PLK3 at 200 nM by cell-based competition binding assay relative to control in presence of DTT
[7] = target: Mast/stem cell growth factor receptor Kit (Homo sapiens) (UniProt P10721); assay: Binding affinity to human KIT at 50 nM by cell-based competition binding assay relative to control in presence of DTT; outline: as §1
[8] = target: Mitogen-activated protein kinase kinase kinase 4 (Homo sapiens) (UniProt Q9Y6R4); assay: Binding affinity to human MAP3K4 at 50 nM by cell-based competition binding assay relative to control in presence of DTT; outline: as §1
[9] = target: Hepatocyte growth factor receptor (Homo sapiens) (UniProt P08581); assay: Binding affinity to human MET at 50 nM by cell-based competition binding assay relative to control in presence of DTT
[10] = target: MAP kinase-interacting serine/threonine-protein kinase 2 (Homo sapiens) (UniProt Q9HBH9); assay: Binding affinity to human MKNK2 at 50 nM by cell-based competition binding assay relative to control in presence of DTT
[11] = target: Mitogen-activated protein kinase 11 (Homo sapiens) (UniProt Q15759); assay: Binding affinity to human p38beta at 50 nM by cell-based competition binding assay relative to control in presence of DTT
[12] = target: Ephrin type-A receptor 2 (Homo sapiens) (UniProt P29317); assay: Binding affinity to human EPHA2 at 50 nM by cell-based competition binding assay relative to control in presence of DTT; outline: as §2

Chain of Mitogen-activated protein kinase 11 (Homo sapiens) (Q15759 whole entry): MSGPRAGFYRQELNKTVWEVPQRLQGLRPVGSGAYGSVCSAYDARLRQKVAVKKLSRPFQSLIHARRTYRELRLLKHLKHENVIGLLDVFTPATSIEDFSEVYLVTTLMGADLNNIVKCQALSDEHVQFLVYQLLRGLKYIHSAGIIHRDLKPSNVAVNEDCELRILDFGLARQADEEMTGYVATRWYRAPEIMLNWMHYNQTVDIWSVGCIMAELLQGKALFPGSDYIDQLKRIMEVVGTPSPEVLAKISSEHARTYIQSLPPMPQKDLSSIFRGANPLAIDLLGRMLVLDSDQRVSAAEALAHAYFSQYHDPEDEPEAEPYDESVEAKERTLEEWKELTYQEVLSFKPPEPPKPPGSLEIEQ
Chain of Mitogen-activated protein kinase kinase kinase 4 (Homo sapiens) (Q9Y6R4 whole entry): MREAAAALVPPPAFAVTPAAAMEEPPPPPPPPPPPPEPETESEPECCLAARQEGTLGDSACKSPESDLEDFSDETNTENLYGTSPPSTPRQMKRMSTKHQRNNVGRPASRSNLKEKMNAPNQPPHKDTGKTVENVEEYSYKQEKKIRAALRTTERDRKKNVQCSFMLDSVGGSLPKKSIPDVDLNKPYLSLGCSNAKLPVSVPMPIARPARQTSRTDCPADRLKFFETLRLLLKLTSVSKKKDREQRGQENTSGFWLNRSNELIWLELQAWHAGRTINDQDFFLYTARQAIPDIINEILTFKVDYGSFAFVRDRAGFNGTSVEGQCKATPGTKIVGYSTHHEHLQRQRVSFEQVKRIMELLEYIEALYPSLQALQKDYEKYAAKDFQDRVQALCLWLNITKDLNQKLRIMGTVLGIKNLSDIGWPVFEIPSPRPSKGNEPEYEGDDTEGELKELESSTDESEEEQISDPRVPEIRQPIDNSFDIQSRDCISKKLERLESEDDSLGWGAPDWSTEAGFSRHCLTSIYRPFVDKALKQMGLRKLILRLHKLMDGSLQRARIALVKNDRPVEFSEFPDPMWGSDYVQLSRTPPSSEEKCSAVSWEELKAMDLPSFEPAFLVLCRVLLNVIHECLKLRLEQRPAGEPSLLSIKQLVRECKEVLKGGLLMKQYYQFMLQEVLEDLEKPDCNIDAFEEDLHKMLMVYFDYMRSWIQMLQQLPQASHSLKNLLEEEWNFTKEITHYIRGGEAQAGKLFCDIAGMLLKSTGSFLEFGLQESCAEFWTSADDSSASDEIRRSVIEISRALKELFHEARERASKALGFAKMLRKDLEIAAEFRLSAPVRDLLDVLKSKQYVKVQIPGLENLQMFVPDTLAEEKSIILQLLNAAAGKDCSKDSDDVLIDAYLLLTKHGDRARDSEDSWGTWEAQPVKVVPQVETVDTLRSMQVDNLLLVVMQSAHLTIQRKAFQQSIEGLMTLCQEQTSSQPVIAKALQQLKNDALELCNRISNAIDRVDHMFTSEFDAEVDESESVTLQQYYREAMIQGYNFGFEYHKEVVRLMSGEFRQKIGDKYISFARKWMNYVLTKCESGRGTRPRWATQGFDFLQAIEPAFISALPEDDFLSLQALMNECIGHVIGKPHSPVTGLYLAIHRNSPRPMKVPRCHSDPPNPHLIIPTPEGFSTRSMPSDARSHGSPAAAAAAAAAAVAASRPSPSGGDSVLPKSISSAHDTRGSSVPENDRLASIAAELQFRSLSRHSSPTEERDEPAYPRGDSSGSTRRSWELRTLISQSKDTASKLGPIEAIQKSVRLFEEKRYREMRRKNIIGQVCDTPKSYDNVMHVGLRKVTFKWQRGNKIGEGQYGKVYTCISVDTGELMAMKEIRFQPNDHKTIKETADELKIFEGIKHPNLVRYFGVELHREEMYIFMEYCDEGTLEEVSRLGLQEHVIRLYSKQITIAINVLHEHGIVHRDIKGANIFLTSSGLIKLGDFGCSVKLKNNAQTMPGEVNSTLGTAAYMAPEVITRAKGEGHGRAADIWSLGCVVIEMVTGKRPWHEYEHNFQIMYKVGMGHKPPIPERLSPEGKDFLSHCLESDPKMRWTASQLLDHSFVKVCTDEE
Chain of Receptor tyrosine-protein kinase erbB-2 (Homo sapiens) (P04626 whole entry): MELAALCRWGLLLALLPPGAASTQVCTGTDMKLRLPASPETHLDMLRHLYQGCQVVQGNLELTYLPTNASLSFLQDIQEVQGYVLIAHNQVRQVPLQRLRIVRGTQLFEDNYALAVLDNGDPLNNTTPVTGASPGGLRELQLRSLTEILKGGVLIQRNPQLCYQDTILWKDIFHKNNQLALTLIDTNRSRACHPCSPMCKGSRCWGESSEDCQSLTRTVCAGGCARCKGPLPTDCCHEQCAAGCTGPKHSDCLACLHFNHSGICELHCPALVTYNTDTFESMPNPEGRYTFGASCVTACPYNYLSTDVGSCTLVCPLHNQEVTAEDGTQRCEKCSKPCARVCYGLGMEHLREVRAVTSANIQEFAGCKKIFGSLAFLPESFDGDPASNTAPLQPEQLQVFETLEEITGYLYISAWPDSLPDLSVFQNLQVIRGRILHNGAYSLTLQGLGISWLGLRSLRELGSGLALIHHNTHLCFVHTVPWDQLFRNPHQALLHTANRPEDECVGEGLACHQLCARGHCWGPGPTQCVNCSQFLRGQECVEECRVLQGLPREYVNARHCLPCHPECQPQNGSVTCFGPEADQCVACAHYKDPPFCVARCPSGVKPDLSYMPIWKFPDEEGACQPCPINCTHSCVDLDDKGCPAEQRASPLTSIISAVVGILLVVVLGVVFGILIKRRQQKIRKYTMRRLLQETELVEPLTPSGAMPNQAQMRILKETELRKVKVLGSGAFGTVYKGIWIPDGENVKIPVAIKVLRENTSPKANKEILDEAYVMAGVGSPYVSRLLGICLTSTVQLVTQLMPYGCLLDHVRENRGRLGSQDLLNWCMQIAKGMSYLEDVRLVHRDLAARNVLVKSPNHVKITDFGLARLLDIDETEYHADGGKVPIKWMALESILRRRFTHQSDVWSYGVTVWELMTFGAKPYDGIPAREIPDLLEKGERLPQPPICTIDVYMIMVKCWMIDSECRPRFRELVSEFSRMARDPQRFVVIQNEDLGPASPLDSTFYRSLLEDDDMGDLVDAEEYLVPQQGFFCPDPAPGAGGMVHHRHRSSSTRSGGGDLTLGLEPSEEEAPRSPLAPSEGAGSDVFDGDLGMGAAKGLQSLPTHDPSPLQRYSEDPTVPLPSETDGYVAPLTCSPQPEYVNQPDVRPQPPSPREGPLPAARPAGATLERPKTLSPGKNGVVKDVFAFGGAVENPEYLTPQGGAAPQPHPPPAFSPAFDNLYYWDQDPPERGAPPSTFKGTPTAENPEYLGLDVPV
Chain of MAP/microtubule affinity-regulating kinase 3 (Homo sapiens) (P27448 whole entry, looked up): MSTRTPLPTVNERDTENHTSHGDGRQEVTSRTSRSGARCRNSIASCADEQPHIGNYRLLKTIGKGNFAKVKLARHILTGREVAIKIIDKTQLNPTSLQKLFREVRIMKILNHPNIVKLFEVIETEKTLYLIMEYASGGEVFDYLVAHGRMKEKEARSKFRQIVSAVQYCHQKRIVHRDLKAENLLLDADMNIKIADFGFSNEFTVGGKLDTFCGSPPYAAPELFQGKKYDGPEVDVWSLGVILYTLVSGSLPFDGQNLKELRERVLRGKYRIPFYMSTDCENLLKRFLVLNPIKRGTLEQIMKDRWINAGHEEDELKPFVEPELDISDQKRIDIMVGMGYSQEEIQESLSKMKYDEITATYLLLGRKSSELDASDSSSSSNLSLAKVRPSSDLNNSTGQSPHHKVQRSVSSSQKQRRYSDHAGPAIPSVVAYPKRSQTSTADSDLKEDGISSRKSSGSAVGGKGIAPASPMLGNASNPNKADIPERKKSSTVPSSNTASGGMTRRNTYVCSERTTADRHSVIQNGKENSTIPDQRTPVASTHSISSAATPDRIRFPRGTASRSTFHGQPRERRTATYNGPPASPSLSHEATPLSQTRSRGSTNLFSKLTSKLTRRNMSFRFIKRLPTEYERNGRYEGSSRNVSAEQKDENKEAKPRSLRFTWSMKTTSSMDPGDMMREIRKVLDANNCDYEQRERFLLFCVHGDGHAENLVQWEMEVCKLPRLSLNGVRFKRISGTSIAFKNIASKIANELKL
Chain of Mast/stem cell growth factor receptor Kit (Homo sapiens) (P10721 whole entry): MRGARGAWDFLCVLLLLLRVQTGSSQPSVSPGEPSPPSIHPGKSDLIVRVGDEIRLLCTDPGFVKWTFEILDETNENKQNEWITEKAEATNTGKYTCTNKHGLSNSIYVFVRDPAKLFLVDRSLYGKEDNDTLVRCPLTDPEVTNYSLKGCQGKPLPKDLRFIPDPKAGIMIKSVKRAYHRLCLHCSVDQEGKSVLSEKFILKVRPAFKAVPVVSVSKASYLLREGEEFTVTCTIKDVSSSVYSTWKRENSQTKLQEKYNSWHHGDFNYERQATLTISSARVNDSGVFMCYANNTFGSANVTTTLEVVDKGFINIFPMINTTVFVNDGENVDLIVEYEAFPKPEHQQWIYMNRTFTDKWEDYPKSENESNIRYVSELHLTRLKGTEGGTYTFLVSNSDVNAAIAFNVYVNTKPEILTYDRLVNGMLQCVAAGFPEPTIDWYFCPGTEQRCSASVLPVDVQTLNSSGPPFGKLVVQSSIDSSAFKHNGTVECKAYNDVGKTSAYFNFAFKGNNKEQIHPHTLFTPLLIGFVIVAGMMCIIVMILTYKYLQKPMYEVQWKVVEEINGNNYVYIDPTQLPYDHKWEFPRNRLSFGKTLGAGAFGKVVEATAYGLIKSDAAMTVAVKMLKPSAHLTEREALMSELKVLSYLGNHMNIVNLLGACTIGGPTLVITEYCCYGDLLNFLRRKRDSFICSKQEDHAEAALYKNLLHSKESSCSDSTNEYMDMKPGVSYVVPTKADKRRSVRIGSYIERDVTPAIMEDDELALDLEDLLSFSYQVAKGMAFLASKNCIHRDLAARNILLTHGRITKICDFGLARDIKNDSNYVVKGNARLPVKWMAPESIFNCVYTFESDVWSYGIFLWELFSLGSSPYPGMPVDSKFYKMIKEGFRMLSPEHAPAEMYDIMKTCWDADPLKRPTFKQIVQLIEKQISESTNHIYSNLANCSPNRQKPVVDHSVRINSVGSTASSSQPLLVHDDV

How did the Activity [1] turn out when `CO[C@@H]1[C@H](N(C)C(=O)CCC(=O)NCCC(=O)NCCC(=O)NCCC(N)=O)C[C@H]2O[C@]1(C)n1c3ccccc3c3c4c(c5c6ccccc6n2c5c31)C(=O)NC4` was run?
Its Activity is 44%.

What about the Activity [2] of the same compound?
The Activity was 3.6%.

How did the Activity [3] turn out when `CO[C@@H]1[C@H](N(C)C(=O)CCC(=O)NCCC(=O)NCCC(=O)NCCC(=O)NCCC(=O)NCCC(=O)NCCC(=O)NCCC(=O)N[C@H]2CSSC[C@@H](C(=O)NCC(N)=O)NC(=O)CNC(=O)[C@H](Cc3ccccc3)NC(=O)[C@H](C(C)C)NC(=O)[C@H](CCCNC(=N)N)NC(=O)[C@H](Cc3ccccc3)NC(=O)[C@H](C(C)C)NC2=O)C[C@H]2O[C@]1(C)n1c3ccccc3c3c4c(c5c6ccccc6n2c5c31)C(=O)NC4` ({Staurosporine-Suc-βAla-βAla-βAla-βAla-βAla-βAla-βAla}-CVFRVFGCG-NH2; disulfide 1-8) was run?
The Activity was 100%.

What about the Activity [4] of the same compound?
Its Activity is 100%.

What about the Activity [5] of the same compound?
Its Activity is 18%.

And the Activity [6]?
Its Activity is 100%.

What does the source list for `CO[C@@H]1[C@H](N(C)C(=O)CCC(=O)NCCC(=O)NCCC(=O)NCCC(=O)NCCC(=O)NCCC(=O)NCCC(=O)NCCC(=O)N[C@H]2CNC(=O)C[C@@H](C(N)=O)NC(=O)CNC(=O)[C@H](Cc3ccccc3)NC(=O)[C@H](C(C)C)NC(=O)[C@H](CCCNC(=N)N)NC(=O)[C@H](Cc3ccccc3)NC(=O)[C@H](C(C)C)NC2=O)C[C@H]2O[C@]1(C)n1c3ccccc3c3c4c(c5c6ccccc6n2c5c31)C(=O)NC4` ({Staurosporine-Suc-βAla-βAla-βAla-βAla-βAla-βAla-βAla}-[Dap]VFRVFGD-NH2; lactam 1-8)?
Activity [7]: 85%; Activity [8]: 96%; Activity [9]: 100%; Activity [10]: 100%; Activity [11]: 100%; Activity [12]: 99%
